# Experimental data: ChEMBL document CHEMBL1124444, “Hydroxyacetophenone-derived antagonists of the peptidoleukotrienes” (1989)
# Target: T1, Cysteinyl leukotriene receptor 1 (Cavia porcellus) (UniProt Q2NNR5)
# T1 sequence (whole entry): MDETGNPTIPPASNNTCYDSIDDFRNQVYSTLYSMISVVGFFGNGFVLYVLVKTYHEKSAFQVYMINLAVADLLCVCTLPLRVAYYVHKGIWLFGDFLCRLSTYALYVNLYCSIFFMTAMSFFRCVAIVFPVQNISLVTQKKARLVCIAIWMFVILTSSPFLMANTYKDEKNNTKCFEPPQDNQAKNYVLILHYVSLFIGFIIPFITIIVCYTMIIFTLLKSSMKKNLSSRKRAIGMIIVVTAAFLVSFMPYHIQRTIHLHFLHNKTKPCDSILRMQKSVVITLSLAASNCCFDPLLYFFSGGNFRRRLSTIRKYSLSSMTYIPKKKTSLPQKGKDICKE
# Test: Dissociation constant (KB) […] was evaluated in vitro in isolated guinea pig tracheal strips
# Conditions: not given
row,Compound,Kb [nM]
1,COc1cc(C(=O)O)ccc1COc1ccc(C(C)=O)c(O)c1C,850

# Species: Cavia porcellus
# Test: Percent inhibition of the leukotriene D4 (LTD4)-induced contraction of guinea pig tracheal spirals at 3.3 uM concentration
# Format: functional
# Conditions: Trachea, in the assay text read “leukotriene E4 (LTE4)” for “leukotriene D4 (LTD4)”
# In short: (§1)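 Guinea pig tracheal spirals were split into paired sections in 10 mL baths of modified Krebs at 37 °C, gassed with 95% O₂/5% CO₂, under 2 g resting tension. After 60 min equilibration (washes every 15 min), reproducible contractions to 8 nM LTD₄ or 8 nM LTE₄ were obtained. Compound was added for 10 min, then agonist challenge repeated; percent inhibition is relative to the vehicle-treated paired section.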
row,Compound,inhibition at 3.3 µM [%]
1,CCCc1c(OCc2ccc(-c3nn[nH]n3)c(Br)c2)ccc(C(C)=O)c1O,66
2,CCCc1c(OCc2ccc(C(=O)O)cc2OCCCC#N)ccc(C(C)=O)c1O,78
3,CCCc1c(OCc2cccc(NC(=O)CCC(=O)O)c2)ccc(C(C)=O)c1O,62
4,CCCc1c(OCc2ccc(C(=O)NS(C)(=O)=O)cc2OC)ccc(C(C)=O)c1O,37
5,CCCc1c(OCc2ccc(-c3nn[nH]n3)cc2)ccc(C(C)=O)c1O,76
6,CCCc1c(OCc2ccc(C(=O)O)cc2OCCCn2cnnn2)ccc(C(C)=O)c1O,87

# Species: Cavia porcellus
# Test: Percent inhibition of the leukotriene D4 (LTD4)-induced contraction of guinea pig tracheal spirals at 4 uM concentration
# Format: functional
# Conditions: Trachea
# In short: as §1
row,Compound,inhibition at 4 µM [%]
1,CCCc1c(OCc2ccc(OC)c(/C=C/C(=O)O)c2)ccc(C(C)=O)c1O,63
2,COc1cc(C(=O)O)ccc1COc1ccc(C(C)=O)c(O)c1C,33
3,CCCc1c(OCc2ccc(/C=C/C(=O)O)c(OC)c2)ccc(C(C)=O)c1O,66
4,CCCc1c(OCc2ccc(C(=O)O)cc2)ccc(C(C)=O)c1O,36
5,CCCc1c(OCc2ccc(C(=O)O)cc2[N+](=O)[O-])ccc(C(C)=O)c1O,57

# Test system: Cavia porcellus
# Test: Compound (50 mg/kg, intraperitoneally) was tested in spontaneously breathing, conscious guinea pigs challenged with aerosolized LTD4 (60-min pretreatment)
# Format: functional
# Conditions: not given
row,Compound,Protection [%]
1,COc1cc(C(=O)O)ccc1COc1ccc(C(C)=O)c(O)c1C,17
2,CCCc1c(OCc2ccc(C(=O)O)cc2OC)ccc(C(=O)NC)c1O,33

# Species: Cavia porcellus
# Test: Percent inhibition of the leukotriene E4 (LTE4)-induced contraction of guinea pig tracheal spirals at 10 uM concentration; NS means data was not statistically significant
# Conditions: Trachea
row,Compound,inhibition
1,CCCC(=O)N(Cc1ccc(C(=O)O)cc1OC)c1ccc(C(C)=O)c(O)c1,Not statistically significant
2,CCCc1c(OCc2ccccc2-c2nn[nH]n2)ccc(C(C)=O)c1O,Not statistically significant
3,CCCc1c(N(Cc2ccc(C(=O)O)cc2OC)C(C)=O)ccc(C(C)=O)c1O,Not statistically significant
4,CCCc1c(OCc2ccc(C(=O)O)cc2OC)ccc(C(=O)c2ccccc2)c1O,Not statistically significant
5,CCCc1c(NC(=O)c2ccc(C(=O)O)cc2OC)ccc(C(C)=O)c1O,Not statistically significant

# Species: Cavia porcellus
# Test: Percent inhibition of the leukotriene D4 (LTD4)-induced contraction of guinea pig tracheal spirals at 50 uM concentration
# Format: functional
# Conditions: Trachea
# In short: as §1
row,Compound,inhibition at 50 µM [%]
1,CCCCCCNC(=O)c1ccc(OCc2ccc(C(=O)O)cc2OC)c(CCC)c1O,27
2,CCCc1c(OCc2ccc(C(=O)O)cc2OC)ccc(C(=O)c2ccccc2)c1O,20
3,CCCc1c(OCc2ccc(C(=O)O)cc2OC)ccc(C(=O)N2CCCC2)c1O,90
4,CCCc1ccccc1OCc1ccc(C(=O)O)cc1OC,81
5,CCCc1c(OCC(O)CSCC(=O)O)ccc(C(C)=O)c1O (configuration not stated),44
6,CCCCCC(=O)c1ccc(OCc2ccc(C(=O)O)cc2OC)c(CCC)c1O,20

# Species: Cavia porcellus
# Test: Inhibition of the leukotriene D4 (LTD4)-induced contraction of guinea pig tracheal spirals at 10 uM concentration
# Format: functional
# Conditions: Trachea
# In short: as §1
row,Compound,inhibition at 10 µM [%]
1,CCCc1cc(C(C)O)ccc1OCc1ccc(C(=O)O)cc1OC (configuration not stated),44
2,CCCc1c(OCc2cc(Br)c(C(=O)O)cc2OC)ccc(C(C)=O)c1O,43
3,CCCc1c(OC(c2ccccc2)c2ccc(C(=O)O)cc2)ccc(C(C)=O)c1O (configuration not stated),16
4,CCCc1c(OCCCSCCC(=O)O)ccc(C(C)=O)c1O,50
5,CCCc1c(OCc2cccc(NS(C)(=O)=O)c2)ccc(C(C)=O)c1O,26
6,CCCc1c(OCc2ccc(OCCCc3nnn[nH]3)cc2)ccc(C(C)=O)c1O,56
7,CCCc1c(OCc2ccc(C(=O)O)cc2OC)ccc2c(=O)ccoc12,44
8,COc1cc(C(=O)O)ccc1COc1ccc(C(C)=O)c(O)c1C,73
9,CCCc1c(OCC(=O)c2ccc(C(=O)O)cc2)ccc(C(C)=O)c1O,66
10,CCCc1c(OCCCS(=O)(=O)CC(=O)O)ccc(C(C)=O)c1O,34
11,CCCc1c(OCc2ccc(C(=O)NS(C)(=O)=O)cc2OC)ccc(C(C)=O)c1O,97
12,CCCc1cc(C(C)=O)ccc1OCc1ccc(C(=O)O)cc1OC,67
13,CCCc1c(OCc2ccc(C(=O)O)cc2OC)ccc(C(=O)N2CCCC2)c1O,37
14,CCCc1c(OCCCCSCCC(=O)O)ccc(C(C)=O)c1O,74
15,CCCCCCNc1cc(OCc2ccc(C(=O)O)cc2OC)ccc1C(C)=O,11
16,CCCc1c(OCc2ccc(/C=C/c3nn[nH]n3)cc2)ccc(C(C)=O)c1O,44
17,CCCc1c(OCc2ccc(C(=O)NO)cc2OC)ccc(C(C)=O)c1O,65
18,CCCc1ccccc1OCc1ccc(C(=O)O)cc1OC,25
19,CCCc1c(OCc2ccc(C(=O)O)cc2)ccc(C(C)=O)c1O,100
20,CCCc1c(OCc2cccc(N)c2)ccc(C(C)=O)c1O,39
21,CCCc1c(OCCCCC(=O)O)ccc(C(C)=O)c1O,18
22,CCCc1c(OCc2ccc(C(=O)O)cc2OCC)ccc(C(C)=O)c1O,83
23,CCCc1c(OCC(O)CSCC(=O)O)ccc(C(C)=O)c1O (configuration not stated),19
24,CCCc1c(OCCCCCC(=O)O)ccc(C(C)=O)c1O,52
25,CCCc1c(OCCCCSCC(=O)O)ccc(C(C)=O)c1O,75
26,CCCc1c(OCc2ccc(C(=O)OC)cc2OCCCn2cnnn2)ccc(C(C)=O)c1O,75
27,CCCc1c(OCc2ccc(C(=O)O)cc2[N+](=O)[O-])ccc(C(C)=O)c1O,93
28,CCCc1c(OCc2ccc(C(=O)O)cc2OC)ccc(C(=O)Nc2ccccc2)c1O,25
29,CCCc1c(OCc2ccc(C(=O)O)cc2)ccc(C(=O)C(F)(F)F)c1O,36

# Species: Cavia porcellus
# Test: Percent inhibition of the leukotriene E4 (LTE4)-induced contraction of guinea pig tracheal spirals at 1 uM concentration
# Conditions: Trachea
row,Compound,inhibition at 1 µM [%]
1,CCCc1c(OCc2ccc(NC(=O)c3ccccc3C(=O)O)cc2)ccc(C(C)=O)c1O,49

# Species: Cavia porcellus
# Test: Percent inhibition of the leukotriene E4 (LTE4)-induced contraction of guinea pig tracheal spirals at 10 uM concentration; NS means data was not statistically significant.
# Format: functional
# Conditions: Trachea
# In short: as §1
row,Compound,inhibition
1,CCCCCCOc1cc(OCc2ccc(C(=O)O)cc2OC)ccc1C(C)=O,Not statistically significant
2,CCCc1c(O)cccc1OCc1ccc(C(=O)O)cc1OC,Not statistically significant
3,CCCc1c(OCc2ccc(/C=C/C(=O)Nc3nn[nH]n3)cc2)ccc(C(C)=O)c1O,Not statistically significant
4,COc1cc(C(=O)O)ccc1COc1cc(O)c2c(=O)ccn(C)c2c1,Not statistically significant
5,CCCc1c(OCc2ccc(C(=O)O)cc2OC)ccc(-c2ccc3ccccc3n2)c1O,Not statistically significant
6,CCCN(C(=O)c1ccc(C(=O)O)cc1)c1ccc(C(C)=O)c(O)c1,Not statistically significant
7,CCCc1c(OCc2ccc(C(=O)NS(=O)(=O)c3ccccc3)cc2OC)ccc(C(C)=O)c1O,Not statistically significant
8,CCCc1cc2c(cc1OCc1ccc(C(=O)O)cc1OC)C(=O)c1ccccc1-2,Not statistically significant
9,CCCc1c(OCc2ccc(C(=O)O)cc2OC)ccc(C(C)=O)c1NC(=O)c1ccccc1,Not statistically significant
10,CCCc1c(OCc2ccc(C(=O)O)cc2OC)cc2oc(-c3ccccc3)cc(=O)c2c1O,Not statistically significant
11,C=CCc1c(OCc2ccc(C(=O)O)cc2OC)cc2oc(-c3ccccc3)cc(=O)c2c1O,Not statistically significant
12,CCCc1c(OCc2ccc(C(=O)O)cc2OC)ccc2c1C(=O)c1ccccc1-2,Not statistically significant
13,CCCc1c(OCc2cccc(NS(=O)(=O)c3ccccc3)c2)ccc(C(C)=O)c1O,Not statistically significant
14,CCCc1c(OCc2ccc(C(=O)O)cc2OC)ccc(C(C)=O)c1NC(C)=O,Not statistically significant
15,COc1cc(C(=O)O)ccc1CNc1ccc(C(C)=O)c(O)c1,Not statistically significant
16,CCCCOC(=O)c1ccc(OCc2ccc(C(=O)O)cc2OC)c(CCC)c1O,Not statistically significant

# Species: Cavia porcellus
# Test: Percent inhibition of the leukotriene E4 (LTE4)-induced contraction of guinea pig tracheal spirals at 10 uM concentration
# Format: functional
# Conditions: Trachea
# In short: as §1
row,Compound,inhibition at 10 µM [%]
1,CCCc1c(NCc2ccc(C(=O)O)cc2OC)ccc(C(C)=O)c1O,73
2,CCCc1c(OCc2ccc(C(=O)O)cc2OC)ccc(C(C)=O)c1OCc1ccc(OC)cc1,25
3,CCCc1c(OCc2ccc(C(=O)O)cc2OC)ccc(C(=O)NC)c1O,50
4,CCCCCCOc1c(C(C)=O)ccc(OCc2ccc(C(=O)O)cc2OC)c1CCC,22
5,COc1cc(C(=O)O)ccc1COc1ccc(C(C)=O)c(O)c1C/C=C/c1ccccc1,32
6,C/C=C\c1cc(=O)oc2c(CCC)c(OCc3ccc(C(=O)O)cc3OC)ccc12,23
7,C=CCc1c(OCc2ccc(C(=O)O)cc2OC)ccc(C(C)=O)c1O,100
8,CCCc1c(OCc2ccc(C(=O)O)cc2OC)ccc2c(/C=C/c3ccccc3)cc(=O)oc12,7
9,CCCNc1c(C(C)=O)ccc(OCc2ccc(C(=O)O)cc2OC)c1CCC,61
10,CC/N=C(/NCC)NCCCC[C@@H](NC(=O)[C@H](Cc1ccc(O)cc1)NC(=O)[C@H](CO)NC(=O)[C@@H](Cc1c[nH]c2ccccc12)NC(=O)[C@@H](Cc1ccc(Cl)cc1)NC(=O)[C@@H](Cc1ccc(Cl)cc1)NC(C)=O)C(=O)N[C@@H](CC(C)C)C(=O)N[C@@H](CCCN=C(N)N)C(=O)N1CCC[C@H]1C(=O)N[C@H](C)C(N)=O,40
11,C/C=C/c1cc(=O)oc2c(CCC)c(OCc3ccc(C(=O)O)cc3OC)ccc12,21
12,COc1cc(C(=O)O)ccc1CN(Cc1ccccc1)c1ccc(C(C)=O)c(O)c1,36
13,CCCc1cc2ccccc2cc1OCc1ccc(C(=O)O)cc1OC,51
14,COc1cc(C(=O)O)ccc1COc1ccc(C(C)=O)c(O)c1CCCC(C)=O,21
15,COc1cc(C(=O)O)ccc1COc1ccc(C(C)=O)c(OCc2ccccc2)c1,24
16,CCCc1c(N(Cc2ccc(C(=O)O)cc2OC)C(=O)c2ccccc2)ccc(C(C)=O)c1O,12
